Source: PubChem BioAssay
Most compounds without a hit are left out; they make up all but 3.2% or so of the library.
DAX1 inh-1 – inhibitors of human orphan nuclear receptor DAX1 (NR0B1) | HEK293 Gal4-DAX1 luciferase reporter, luminescence | inhibition, % at 6.75 µM | actives 0.99% (n = 340,000) | AID 504766 | P51843;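 active = inhibition above the mean over all tested compounds plus 3 SD, cut at about 4.2% in these data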;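 also: inhibition shows as a rise in luminescence from relieved DAX1 repression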
Target sequence (P51843 207-470 limits assumed): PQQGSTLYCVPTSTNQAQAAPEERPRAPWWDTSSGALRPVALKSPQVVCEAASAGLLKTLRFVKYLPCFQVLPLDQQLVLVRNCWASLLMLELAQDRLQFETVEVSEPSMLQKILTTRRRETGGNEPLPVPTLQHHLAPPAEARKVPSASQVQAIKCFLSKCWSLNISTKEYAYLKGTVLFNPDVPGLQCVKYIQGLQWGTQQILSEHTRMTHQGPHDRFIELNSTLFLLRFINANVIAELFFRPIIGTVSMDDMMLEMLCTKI
NR2E3 ag-1 – activates human photoreceptor nuclear receptor NR2E3 | Q9Y5X4 | GST-NR2E3/biotin-RetCOR TR-FRET, 1536-well | actives 0.12% (n = 320,000) | inhibition of corepressor binding, % at 4.78 µM;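 active = percent inhibition above the cutoff of mean plus 3 SD of all tested compounds, set per screening campaign, cut at about 20% in these data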
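Material – GST-tagged NR2E3 plus biotinylated RetCOR corepressor · Quantity – NR2E3 fusion 1.35 nM · Times – 5 h incubation at 4 °C · Medium – pH 7.5 Tris-based buffer · Technique – TR-FRET, Eu(K)-anti-GST donor, streptavidin-D2 acceptor, ex 340, em 617/671 nm · Benchmarks – high control biotin, low control 0.6% DMSO · Format – 1536-well plates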
GASC-1 inh – human JMJD2C demethylase inhibition | Q9H3R0 | GST-JMJD2C(1-420) H3K9me3 demethylation, DELFIA europium | inhibition, % at 2.35 µM | actives 0.069% (n = 330,000) | AID 2099;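 active = more than half of a compound's replicate wells show inhibition beyond 50%, single wells judged on their own value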;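 also: signal counts dimethyl H3K9 product captured on neutravidin plate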
DAX1 inh-2 – inhibitors of DAX1 repression of SF-1 activated StAR promoter; HEK293T StAR-luciferase reporter, SF-1/DAX-1 repression relief; inhibition, % at 6.8 µM; actives 1.1% (n = 370,000); AID 652010;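 active = inhibition above the mean over all tested compounds plus 3 SD, cut at about 3.6% in these data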;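 also: higher inhibition means more luminescence from relief of DAX-1 repression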
SMARCA2 act – activators of SMARCA2 function; MG213 cells, MMTV-luciferase reporter, dexamethasone, overnight; activation, % at 9.1 µM; actives 1% (n = 370,000); AID 652017; in the data active = activation above about 7.8%
NR2E3 ag-2 – agonists of human NR2E3 nuclear receptor | Q9Y5X4 | inhibition of corepressor binding, % at 3.98 µM | CHO-S Gal4-NCOR/VP16-NR2E3 two-hybrid, luciferase | actives 0.35% (n = 360,000);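 active = inhibition above the mean of all tested compounds plus 3 SD, cut at about 70% in these data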;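 also: higher means lower luciferase signal from less NR2E3 corepressor binding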
Hits are given with their value.

CCc1nc2ccc(C(=O)N3CCN(C(=O)c4ccco4)CC3)cn2c1N(C)C(=O)Nc1ccccc1OC was read as DAX1 inh-2 inactive, SMARCA2 act inactive and NR2E3 ag-2 inactive.
Cc1nc2cc(NC(=O)CCS(=O)(=O)c3ccccc3)ccc2s1 was read as DAX1 inh-1 inactive, NR2E3 ag-1 inactive, GASC-1 inh inactive, DAX1 inh-2 4.0, SMARCA2 act inactive and NR2E3 ag-2 inactive.
COc1ccc(-c2cc(-c3ccc(OC)c(OC)c3)n[nH]2)c(O)c1 was read as DAX1 inh-1 inactive, NR2E3 ag-1 inactive, GASC-1 inh inactive, DAX1 inh-2 inactive, SMARCA2 act inactive and NR2E3 ag-2 inactive.
Clc1ccc2nc(N3CCCCC3)[nH]c2c1 was read as DAX1 inh-1 inactive, NR2E3 ag-1 inactive, GASC-1 inh inactive, DAX1 inh-2 4.5, SMARCA2 act inactive and NR2E3 ag-2 inactive.
`Cc1nc2ccc(NC(=O)CCS(=O)(=O)c3ccccc3)cc2s1` gave DAX1 inh-1 5.2, NR2E3 ag-1 inactive, GASC-1 inh inactive, DAX1 inh-2 inactive, SMARCA2 act inactive and NR2E3 ag-2 inactive.
CC(=O)Nc1c(O)[nH]c2ccccc12 was read as DAX1 inh-1 inactive, NR2E3 ag-1 inactive, GASC-1 inh inactive, DAX1 inh-2 inactive, SMARCA2 act inactive and NR2E3 ag-2 inactive.
For CCC1CCCN1Cn1cnc2c([nH]c3ccc(Cl)cc32)c1=O (stereo not drawn) the results were DAX1 inh-1 inactive, NR2E3 ag-1 inactive, GASC-1 inh inactive, DAX1 inh-2 inactive, SMARCA2 act 9.7 and NR2E3 ag-2 inactive.
For CC(C)N(C(N)=NC(=O)OCc1ccccc1)C(C)C the results were DAX1 inh-2 inactive and SMARCA2 act inactive.
`CCC(C)NC(=O)C1(C)CCC(=O)N1Cc1ccccc1OC` (stereo not drawn) gave DAX1 inh-1 inactive, NR2E3 ag-1 inactive, GASC-1 inh inactive, DAX1 inh-2 inactive, SMARCA2 act inactive and NR2E3 ag-2 inactive.
For COc1ccc(N(C(=O)c2ccncc2)S(=O)(=O)c2cccc([N+](=O)[O-])c2)cc1 the results were DAX1 inh-1 inactive, NR2E3 ag-1 inactive, GASC-1 inh inactive, DAX1 inh-2 inactive, SMARCA2 act inactive and NR2E3 ag-2 inactive.
Screening Cc1cc(NC(=O)c2cccc(Oc3ccccc3)c2)n[nH]1 returned DAX1 inh-1 inactive, NR2E3 ag-1 inactive, GASC-1 inh inactive, DAX1 inh-2 3.7, SMARCA2 act inactive and NR2E3 ag-2 inactive.
COC(=O)c1ccc(OC)c(OC2CCCC2)c1 was read as DAX1 inh-1 6.3, NR2E3 ag-1 inactive, GASC-1 inh inactive, DAX1 inh-2 inactive, SMARCA2 act inactive and NR2E3 ag-2 inactive.
COc1ccc(C2=Cc3ccc(OC(C)=O)cc3OC2)cc1 was read as DAX1 inh-1 5.5, DAX1 inh-2 inactive, SMARCA2 act inactive and NR2E3 ag-2 inactive.
Screening CN(C)CC(O)COC(c1ccc(Cl)cc1)c1ccc(Cl)cc1 (stereo not drawn) returned DAX1 inh-1 4.3, NR2E3 ag-1 inactive, GASC-1 inh inactive, DAX1 inh-2 inactive, SMARCA2 act inactive and NR2E3 ag-2 inactive.
Screening COc1ccccc1-c1nc(COc2ccc(Cl)cc2Cl)no1 returned DAX1 inh-1 4.6, NR2E3 ag-1 inactive, GASC-1 inh inactive, DAX1 inh-2 inactive, SMARCA2 act inactive and NR2E3 ag-2 inactive.
For CC(COc1ccc(S(C)(=O)=O)cc1)CN1CCC(C(O)(c2ccccc2)c2ccccc2)CC1 (stereo not drawn) the results were DAX1 inh-2 inactive and SMARCA2 act inactive.
For COc1cc2c(cc1C1C(C#N)=C(N)OC3=C1C(=O)CC(C)(C)C3)OCO2 (stereo not drawn) the results were DAX1 inh-1 4.9, NR2E3 ag-1 inactive, GASC-1 inh inactive, DAX1 inh-2 inactive, SMARCA2 act inactive and NR2E3 ag-2 inactive.
Screening O=C(c1cc2cc(Cl)ccc2oc1=O)N1CCCCCCC1 returned DAX1 inh-1 4.5, NR2E3 ag-1 inactive, GASC-1 inh inactive, DAX1 inh-2 inactive, SMARCA2 act inactive and NR2E3 ag-2 inactive.
For C(/C=C/c1ccccn1)=C\c1ccccc1 the results were DAX1 inh-1 5.0, NR2E3 ag-1 inactive, GASC-1 inh inactive, DAX1 inh-2 inactive, SMARCA2 act inactive and NR2E3 ag-2 inactive.
For O=C(/C=C/c1ccc(F)cc1)NC(=S)NNC(=O)[C@H]1C[C@@H]1c1ccccc1 the results were DAX1 inh-1 inactive, NR2E3 ag-1 inactive, GASC-1 inh inactive, DAX1 inh-2 3.6, SMARCA2 act inactive and NR2E3 ag-2 inactive.
